{"data": "Results pooled from the literature", "target": "Serine/threonine-protein kinase TAO2 (TAOK2, Homo sapiens, UniProt Q9UL54)", "One construct used (Q9UL54 1-1235)": "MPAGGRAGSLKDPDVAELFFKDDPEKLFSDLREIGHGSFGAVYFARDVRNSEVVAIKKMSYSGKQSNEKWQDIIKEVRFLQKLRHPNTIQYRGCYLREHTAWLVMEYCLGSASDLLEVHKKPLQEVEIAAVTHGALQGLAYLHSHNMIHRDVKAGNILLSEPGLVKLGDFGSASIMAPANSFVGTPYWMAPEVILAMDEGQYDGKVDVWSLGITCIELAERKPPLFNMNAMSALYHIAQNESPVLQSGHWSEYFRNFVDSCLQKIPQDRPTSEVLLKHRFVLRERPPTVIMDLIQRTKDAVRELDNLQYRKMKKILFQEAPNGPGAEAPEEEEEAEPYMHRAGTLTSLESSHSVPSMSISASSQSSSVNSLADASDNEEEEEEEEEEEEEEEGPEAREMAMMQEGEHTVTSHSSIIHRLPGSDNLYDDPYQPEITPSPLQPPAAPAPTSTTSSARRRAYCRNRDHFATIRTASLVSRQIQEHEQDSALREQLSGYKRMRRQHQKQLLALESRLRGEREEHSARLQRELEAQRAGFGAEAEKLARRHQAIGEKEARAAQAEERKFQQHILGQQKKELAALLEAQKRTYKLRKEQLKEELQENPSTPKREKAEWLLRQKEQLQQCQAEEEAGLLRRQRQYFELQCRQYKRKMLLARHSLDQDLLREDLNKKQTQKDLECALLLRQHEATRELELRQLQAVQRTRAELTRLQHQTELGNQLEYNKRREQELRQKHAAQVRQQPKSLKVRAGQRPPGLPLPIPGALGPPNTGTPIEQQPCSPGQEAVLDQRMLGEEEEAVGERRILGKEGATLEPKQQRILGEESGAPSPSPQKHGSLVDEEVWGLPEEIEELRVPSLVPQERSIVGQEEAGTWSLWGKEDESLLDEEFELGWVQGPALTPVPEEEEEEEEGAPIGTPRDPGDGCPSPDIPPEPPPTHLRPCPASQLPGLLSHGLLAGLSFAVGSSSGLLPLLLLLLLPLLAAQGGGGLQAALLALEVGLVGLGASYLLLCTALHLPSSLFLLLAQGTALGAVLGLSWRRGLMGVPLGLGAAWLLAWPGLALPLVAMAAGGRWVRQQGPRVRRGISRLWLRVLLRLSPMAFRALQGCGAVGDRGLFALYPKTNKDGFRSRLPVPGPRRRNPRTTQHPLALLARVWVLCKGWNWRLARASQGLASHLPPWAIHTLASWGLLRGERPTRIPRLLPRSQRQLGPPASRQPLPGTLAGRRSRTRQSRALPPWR", "note": "Lines come from different studies, so protocols differ."}
{"SMILES": "Nc1ncc2c(n1)-c1c([nH]c3ccc(C#CC4CC4)cc13)CCCC2", "read-out": "binding", "technique": "competition with immobilised ligand", "tested at": "1 µM", "remaining binding": "90%"}
{"SMILES": "COc1cnc(Nc2cccc(S(N)(=O)=O)c2)nc1N1CCN(c2ccccc2)C(=O)C1", "read-out": "binding", "technique": "competition with immobilised ligand", "tested at": "1 µM", "remaining binding": "95%"}
{"SMILES": "CN(CCCC(F)(F)F)c1nccc(-c2cnn3ncccc23)n1", "read-out": "binding", "tested at": "1 µM", "remaining binding": "100%"}
{"SMILES": "CCc1ccccc1C(=O)Nc1n[nH]c2c(C)c(F)c(C3C(C#N)=C(C)N(C)C(C)=C3C#N)cc12", "read-out": "cell-free assay", "technique": "competition with immobilised ligand", "tested at": "1 µM", "remaining binding": "96%"}
{"SMILES": "O=C(c1ccc(Nc2nccc(-c3cc4ccccc4s3)n2)cc1)N1CCC(N2CCCC2)CC1", "read-out": "binding", "technique": "competition with immobilised ligand", "tested at": "1 µM", "remaining binding": "71%"}
{"SMILES": "C[C@@H](c1ccc(-n2cnc3c(N)ncnc32)cc1)N1CCc2nn(C)c(Cc3ccccc3)c2C1=O", "read-out": "binding", "technique": "competition with immobilised ligand", "tested at": "0.1 µM", "remaining binding": "70%"}
{"SMILES": "c1cnn2ncc(-c3ccnc(N4CCC45COC5)n3)c2c1", "read-out": "binding", "tested at": "1 µM", "remaining binding": "71%"}
{"SMILES": "O=C(c1ccc(Nc2ncc(Cl)c(-c3cc4ccccc4s3)n2)cc1)N1CCC(N2CCCC2)CC1", "read-out": "binding", "technique": "competition with immobilised ligand", "tested at": "1 µM", "remaining binding": "66%"}
{"SMILES": "Cc1cnn2ncc(-c3ccnc(N(C)C)n3)c2c1", "read-out": "binding", "tested at": "1 µM", "remaining binding": "94%"}
{"SMILES": "CCOC(=O)c1cc2cc(-c3cc(C(=O)NCc4ccc(C(=O)O)cc4)nn3C)ccc2[nH]1", "read-out": "cell-free assay", "technique": "competition with immobilised ligand", "tested at": "0.1 µM", "remaining binding": "90%"}
{"SMILES": "O=C(NCC1CCOCC1)c1n[nH]cc1NC(=O)c1c(F)cccc1F", "read-out": "binding", "technique": "competition with immobilised ligand", "tested at": "1 µM", "remaining binding": "100%"}
{"SMILES": "O=S(=O)(NC1CCC(c2cc(F)ccc2F)(S(=O)(=O)c2ccc(Cl)cc2)CC1)C(F)(F)F (stereo not shown)", "read-out": "cell-free assay", "technique": "competition with immobilised ligand", "tested at": "1 µM", "remaining binding": "100%"}
{"SMILES": "C=CC(=O)N1CCC(C(=O)NCC(=O)N2CCN(c3nc(-c4cnc(N)nc4C(F)F)nc(N4CCOCC4)n3)CC2)CC1", "read-out": "binding", "technique": "competition with immobilised ligand", "tested at": "1 µM", "remaining binding": "72%"}
{"SMILES": "CN(C)c1nccc(-c2cnc3ncccn23)n1", "read-out": "binding", "tested at": "1 µM", "remaining binding": "76%"}
{"SMILES": "Cc1cc(NC(=O)c2cccc(S(F)(F)(F)(F)F)c2)cc(-n2ccn3nc(-c4cccnc4)cc23)c1", "read-out": "cell-free assay", "technique": "competition with immobilised ligand", "tested at": "1 µM", "remaining binding": "91.3%"}
{"SMILES": "F[C@@H]1CCN(c2nccc(-c3cnn4ncccc34)n2)C1", "read-out": "binding", "tested at": "1 µM", "remaining binding": "100%"}
{"SMILES": "COc1cnc(Nc2cccc(S(N)(=O)=O)c2)nc1N1CCN(c2ccccc2)CC1", "read-out": "binding", "technique": "competition with immobilised ligand", "tested at": "1 µM", "remaining binding": "86%"}
{"SMILES": "Cc1cnc(Nc2ccc(C(=O)N3CCC(N4CCCC4)CC3)cc2)nc1-c1cc2ccccc2s1", "read-out": "binding", "technique": "competition with immobilised ligand", "tested at": "1 µM", "remaining binding": "29%"}
{"SMILES": "Cn1nc(C(=O)NCc2ccc(C(=O)O)cc2)cc1-c1ccc2[nH]ccc2c1", "read-out": "cell-free assay", "technique": "competition with immobilised ligand", "tested at": "0.1 µM", "remaining binding": "82%"}
{"SMILES": "N[C@@H]1CCN(c2nccc(-c3cnn4ncccc34)n2)C1", "read-out": "binding", "tested at": "1 µM", "remaining binding": "100%"}
{"SMILES": "FC(F)(F)Oc1cccc(-c2cnc3ccc(-c4ccncc4)nn23)c1", "read-out": "binding", "technique": "competition with immobilised ligand", "tested at": "5 µM", "remaining binding": "100%"}
{"SMILES": "COc1ccc2c(c1)O[C@H](c1ccc(OC)c(OC)c1)C[C@@H]2NC(=O)C1(c2ccc3c(c2)OC(F)(F)O3)CC1", "read-out": "cell-free assay", "technique": "competition with immobilised ligand", "tested at": "1 µM", "remaining binding": "98%"}
